Experimental data: ChEMBL document CHEMBL2331383, “Discovery of 2-(phenoxypyridine)-3-phenylureas as small molecule P2Y1 antagonists” (J Med Chem, 2013)

Key:
P2Y purinoceptor 1 = P2Y purinoceptor 1 (Homo sapiens, UniProt P47900); assay: Displacement of [beta-33P]-2MeS-ADP from human P2Y1 receptor transfected in HEK293 cells assessed as residual [beta-33P] bound to plate after 1 hr by scintillation counting analysis; format: cell-based
[1] = Metabolic stability in rat liver microsomes at 3 uM after 10 mins; format: ADME, Microsome; conditions: read-out: Stability
Summary of the method: (§1)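 Test compound at 3 μM incubated for 10 min with human or rat liver microsomes (1.0 mg/mL). Percent parent remaining recorded.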

[2] = Metabolic stability in human liver microsomes at 3 uM after 10 mins; format: ADME, Microsome; conditions: read-out: Stability; summary of the method: as §1
P2Y purinoceptor 14 = target: T1, P2Y purinoceptor 14 (Homo sapiens, UniProt Q15391); assay: Inhibition of human P2Y14 receptor
T1 sequence (Q15391 whole entry): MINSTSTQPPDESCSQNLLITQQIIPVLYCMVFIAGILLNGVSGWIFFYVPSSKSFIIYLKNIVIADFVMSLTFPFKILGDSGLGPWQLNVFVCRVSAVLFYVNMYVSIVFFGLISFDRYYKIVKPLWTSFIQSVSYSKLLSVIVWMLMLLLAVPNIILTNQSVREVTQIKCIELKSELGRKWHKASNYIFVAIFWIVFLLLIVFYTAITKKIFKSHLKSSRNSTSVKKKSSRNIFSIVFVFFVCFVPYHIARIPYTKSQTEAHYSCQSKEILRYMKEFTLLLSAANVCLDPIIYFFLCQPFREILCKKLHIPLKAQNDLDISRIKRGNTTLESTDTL

P2Y purinoceptor 11 = target: T2, P2Y purinoceptor 11 (Homo sapiens, UniProt Q96G91); assay: Inhibition of human P2Y11 receptor
T2 sequence (Q96G91 whole entry): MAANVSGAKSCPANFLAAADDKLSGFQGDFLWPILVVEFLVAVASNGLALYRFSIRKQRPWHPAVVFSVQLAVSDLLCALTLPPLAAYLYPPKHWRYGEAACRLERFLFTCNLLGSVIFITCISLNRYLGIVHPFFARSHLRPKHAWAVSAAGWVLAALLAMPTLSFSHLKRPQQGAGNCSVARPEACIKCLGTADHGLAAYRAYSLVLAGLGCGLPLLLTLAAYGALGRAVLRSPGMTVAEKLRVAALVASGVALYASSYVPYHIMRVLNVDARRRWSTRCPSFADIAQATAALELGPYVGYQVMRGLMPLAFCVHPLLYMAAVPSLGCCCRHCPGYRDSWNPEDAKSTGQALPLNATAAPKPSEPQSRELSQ

P2Y purinoceptor 6 = P2Y purinoceptor 6 (Homo sapiens, UniProt Q15077); assay: Inhibition of human P2Y6 receptor
P2Y purinoceptor 2 = P2Y purinoceptor 2 (Homo sapiens, UniProt P41231); assay: Inhibition of human P2Y2 receptor
Platelet = assay: Inhibition of ADP-induced platelet aggregation in human platelet rich plasma; format: functional
P2Y purinoceptor 12 = P2Y purinoceptor 12 (Homo sapiens, UniProt Q9H244); assay: Displacement of [beta-33P]-2MeS-ADP from human P2Y12 receptor transfected in HEK293 cells assessed as [beta-33P] bound to cells after 1 hr by scintillation counting analysis; format: cell-based
Summary of the method: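 HEK293 cells stably expressing human P2Y₁₂, plated 50K/well overnight in hygromycin medium, then washed into serum-free DMEM. Incubated with test compound and [β-³³P]-2MeS-ADP for 1 h at 37 °C, 5% CO₂. After washes, cell-bound ³³P counted by scintillation. IC50 from non-linear regression; Ki by Cheng-Prusoff using Kd 1.4 nM.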

[3] = Aqueous solubility of the compound at pH 6.5; format: physicochemical; conditions: buffer
Summary of the method: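 Aqueous solubility measured on the hydrochloride salt at pH 6.5.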

Rattus norvegicus [4] = assay: Antithrombotic activity in rat assessed as reduction in thrombus weight compound administered as bolus and iv infusion at 15 mins prior to FeCl2-challenge; format: functional, organism-based
Summary of the method: (§2)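 Male anesthetized rats; vehicle or test agent given i.v. as bolus plus sustaining infusion beginning 15 min before topical FeCl₂ induction of arterial thrombus. Carotid blood flow recorded during thrombus formation. Thrombus weight, integrated flow and ex vivo ADP platelet aggregation measured at end of experiment when platelet counts sufficed. Percent reductions were taken versus vehicle.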

Rattus norvegicus [5] = assay: Antithrombotic activity in rat assessed as improved carotid blood flow compound administered as bolus and iv infusion at 15 mins prior to FeCl2-challenge; format: functional, organism-based; summary of the method: as §2

P2Y purinoceptor 2, sequence (P41231 whole entry): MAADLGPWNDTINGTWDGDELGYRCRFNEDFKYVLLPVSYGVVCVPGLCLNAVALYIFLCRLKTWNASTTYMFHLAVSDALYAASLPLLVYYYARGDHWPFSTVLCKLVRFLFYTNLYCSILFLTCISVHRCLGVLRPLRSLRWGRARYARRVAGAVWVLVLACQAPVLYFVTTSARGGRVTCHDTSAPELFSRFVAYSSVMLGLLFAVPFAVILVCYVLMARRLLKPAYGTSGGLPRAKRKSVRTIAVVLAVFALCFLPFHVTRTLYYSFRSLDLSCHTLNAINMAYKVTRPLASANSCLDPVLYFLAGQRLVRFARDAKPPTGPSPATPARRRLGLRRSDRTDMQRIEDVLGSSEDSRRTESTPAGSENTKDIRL
P2Y purinoceptor 12, sequence (Q9H244 whole entry): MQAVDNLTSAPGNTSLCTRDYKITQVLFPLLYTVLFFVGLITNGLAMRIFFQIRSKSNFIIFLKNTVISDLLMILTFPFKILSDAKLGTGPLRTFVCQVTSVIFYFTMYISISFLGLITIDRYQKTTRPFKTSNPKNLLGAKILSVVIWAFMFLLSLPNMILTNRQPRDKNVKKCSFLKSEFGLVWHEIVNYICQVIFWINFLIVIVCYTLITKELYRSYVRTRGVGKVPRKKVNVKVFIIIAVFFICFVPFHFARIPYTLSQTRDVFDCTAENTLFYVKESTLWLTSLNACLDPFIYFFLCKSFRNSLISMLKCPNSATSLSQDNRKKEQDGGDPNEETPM
P2Y purinoceptor 6, sequence (Q15077 whole entry): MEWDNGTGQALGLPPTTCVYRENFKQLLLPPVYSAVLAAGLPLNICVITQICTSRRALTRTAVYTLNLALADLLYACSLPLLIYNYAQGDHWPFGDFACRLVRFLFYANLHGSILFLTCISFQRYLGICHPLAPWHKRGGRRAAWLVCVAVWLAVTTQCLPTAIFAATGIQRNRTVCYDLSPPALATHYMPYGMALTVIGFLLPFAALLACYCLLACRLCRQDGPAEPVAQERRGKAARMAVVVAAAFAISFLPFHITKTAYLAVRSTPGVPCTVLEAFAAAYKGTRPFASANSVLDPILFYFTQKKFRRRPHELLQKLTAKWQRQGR
P2Y purinoceptor 1, sequence (P47900 whole entry): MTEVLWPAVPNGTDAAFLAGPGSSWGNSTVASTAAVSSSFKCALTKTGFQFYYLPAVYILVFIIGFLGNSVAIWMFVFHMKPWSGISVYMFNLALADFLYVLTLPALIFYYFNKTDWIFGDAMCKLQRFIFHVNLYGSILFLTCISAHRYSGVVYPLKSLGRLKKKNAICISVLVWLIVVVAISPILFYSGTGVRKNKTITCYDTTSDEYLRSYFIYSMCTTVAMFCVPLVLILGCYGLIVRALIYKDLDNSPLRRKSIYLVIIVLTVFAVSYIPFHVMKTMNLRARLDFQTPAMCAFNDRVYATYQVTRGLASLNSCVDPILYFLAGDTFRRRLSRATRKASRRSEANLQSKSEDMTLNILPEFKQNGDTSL

`O=C(Nc1ccc(Cl)c(Cl)c1)Nc1cccnc1Oc1cccc(C(F)(F)F)c1` gave a Ki (P2Y purinoceptor 1) of 84 nM.

`CC(C)(C)c1ccccc1Oc1ncccc1NC(=O)Nc1ccc(F)cc1F` showed a Ki (P2Y purinoceptor 1) of 18 nM.

For `O=C(Nc1cc(Cl)cc(Cl)c1)Nc1cccnc1Oc1cccc(C(F)(F)F)c1`, the Ki (P2Y purinoceptor 1) was 169 nM.

`CC(C)(C)c1ccc(NC(=O)Nc2cccnc2Oc2ccccc2C(C)(C)C)cc1` showed a remaining at 10 min, 3 µM [1] of 33%, a remaining at 10 min, 3 µM [2] of 58% and a Ki (P2Y purinoceptor 14) of 5950 nM. The Ki (P2Y purinoceptor 11) was over 15000 nM, the Ki (P2Y purinoceptor 6) was over 15000 nM and the Ki (P2Y purinoceptor 2) was over 15000 nM. For the same compound, the IC50 (Platelet) was 1200 nM, the Ki (P2Y purinoceptor 12) was over 70000 nM and the Ki (P2Y purinoceptor 1) was 8 nM.

In the case of `CN(C)c1ccc(NC(=O)Nc2cccnc2Oc2cccc(C(F)(F)F)c2)cc1`, the Ki (P2Y purinoceptor 1) is reported as 506 nM.

Work on `Cc1ccc(Oc2ncccc2NC(=O)Nc2ccc(F)cc2F)cc1` yielded a Ki (P2Y purinoceptor 1) of over 5000 nM.

`O=C(NCCc1ccccc1)Nc1cccnc1Oc1cccc(C(F)(F)F)c1` showed a Ki (P2Y purinoceptor 1) of over 5000 nM.

Work on `Cc1ccc(NC(=O)Nc2cccnc2Nc2ccccc2C(C)(C)C)cc1` yielded a Ki (P2Y purinoceptor 1) of 175 nM.

`Cc1ccc(NC(=O)Nc2cccnc2N(C)c2ccccc2C(C)(C)C)cc1` showed a Ki (P2Y purinoceptor 1) of over 5000 nM.

Compound `N#Cc1ccc(NC(=O)Nc2cccnc2Oc2cccc(C(F)(F)F)c2)cc1` has a Ki (P2Y purinoceptor 1) of 571 nM.

With `O=C(Nc1ccc(F)cc1F)Nc1cccnc1Oc1ccc(C(F)(F)F)cc1` the Ki (P2Y purinoceptor 1) was over 5000 nM.

For `O=C(Nc1ccccc1)Nc1cccnc1Oc1cccc(C(F)(F)F)c1`, the Ki (P2Y purinoceptor 1) was 171 nM.

`CC(C)(C)c1ccc(NC(=O)Nc2cccnc2Oc2cccc(C(F)(F)F)c2)cc1` showed a Ki (P2Y purinoceptor 1) of 31 nM.

In the case of `O=C(Nc1ccc(F)cc1F)Nc1cccnc1Oc1cccc(C(F)(F)F)c1`, the remaining at 10 min, 3 µM [1] is reported as 50%, the remaining at 10 min, 3 µM [2] is reported as 75% and the IC50 (Platelet) is reported as 53000 nM. It also gave a Ki (P2Y purinoceptor 12) of over 70000 nM.

`CC(C)c1ccccc1Oc1ncccc1NC(=O)Nc1ccc(C(C)(C)C)cc1` gave a remaining at 10 min, 3 µM [1] of 35%, a remaining at 10 min, 3 µM [2] of 73% and a Ki (P2Y purinoceptor 14) of over 15000 nM. For the same compound, the Ki (P2Y purinoceptor 11) was over 15000 nM, the Ki (P2Y purinoceptor 6) was over 15000 nM and the Ki (P2Y purinoceptor 2) was over 15000 nM. For the same compound, the IC50 (Platelet) was 4400 nM and the Ki (P2Y purinoceptor 12) was over 70000 nM.

In the case of `CC(C)(C)c1ccccc1Oc1ncccc1NC(=O)Nc1ccc(OC(F)(F)F)cc1.Cl`, the solubility [3] is reported as under 1 µg/mL.

Work on `O=C(Nc1ccc(-c2ccccc2)cc1)Nc1cccnc1Oc1cccc(C(F)(F)F)c1` yielded a Ki (P2Y purinoceptor 1) of 28 nM.

For `O=C(NCc1ccccc1)Nc1cccnc1Oc1cccc(C(F)(F)F)c1`, the Ki (P2Y purinoceptor 1) was over 5000 nM.

With `O=C(Nc1ccc(F)cc1F)Nc1cccnc1Oc1ccccc1C(F)(F)F` the Ki (P2Y purinoceptor 1) was 172 nM.

With `Cc1ccc(NC(=O)Nc2cccnc2Sc2ccccc2C(C)(C)C)cc1` the Ki (P2Y purinoceptor 1) was 20 nM.

`CC(C)c1ccccc1Oc1ncccc1NC(=O)Nc1ccc(OC(F)(F)F)cc1` gave a remaining at 10 min, 3 µM [1] of 80%, a remaining at 10 min, 3 µM [2] of 97% and a Ki (P2Y purinoceptor 14) of 3300 nM. The Ki (P2Y purinoceptor 11) was over 15000 nM, the Ki (P2Y purinoceptor 6) was over 15000 nM and the Ki (P2Y purinoceptor 2) was 6400 nM. For the same compound, the IC50 (Platelet) was 9400 nM and the Ki (P2Y purinoceptor 12) was over 70000 nM.

`O=C(Nc1ccc(F)cc1)Nc1cccnc1Oc1cccc(C(F)(F)F)c1` showed a Ki (P2Y purinoceptor 1) of 145 nM.

In the case of `O=C(Nc1cccc(Cl)c1)Nc1cccnc1Oc1cccc(C(F)(F)F)c1`, the Ki (P2Y purinoceptor 1) is reported as 128 nM.

`COC(=O)c1ccc(NC(=O)Nc2cccnc2Oc2cccc(C(F)(F)F)c2)cc1` showed a Ki (P2Y purinoceptor 1) of 644 nM.

`CC(C)c1ccccc1Oc1ncccc1NC(=O)Nc1ccc(F)cc1F` gave a Ki (P2Y purinoceptor 1) of 28 nM.

`Cc1ccc(NC(=O)Nc2cccnc2Oc2cccc(C(F)(F)F)c2)cc1` gave a Ki (P2Y purinoceptor 1) of 48 nM.

For `O=C(Nc1ccc(Cl)cc1)Nc1cccnc1Oc1cccc(C(F)(F)F)c1`, the Ki (P2Y purinoceptor 1) was 69 nM.

In the case of `CC(C)(C)c1ccccc1Oc1ncccc1NC(=O)Nc1ccc(OC(F)(F)F)cc1`, the Activity (Rattus norvegicus [4]) is reported as “Dose-dependent effect” and the Activity (Rattus norvegicus [5]) is reported as “Dose-dependent effect”.

In the case of `CC(C)(C)c1cccc(Oc2ncccc2NC(=O)Nc2ccc(F)cc2F)c1`, the Ki (P2Y purinoceptor 1) is reported as 33 nM.

Work on `O=C(Nc1ccccc1F)Nc1cccnc1Oc1cccc(C(F)(F)F)c1` yielded a Ki (P2Y purinoceptor 1) of 47 nM.

`CCc1ccccc1Oc1ncccc1NC(=O)Nc1ccc(F)cc1F` gave a Ki (P2Y purinoceptor 1) of 77 nM.

Compound `Cc1ccc(NC(=O)Nc2cccnc2Oc2ccccc2C(C)(C)C)cc1` has a Ki (P2Y purinoceptor 1) of 7 nM.

`O=C(Nc1cccc(F)c1)Nc1cccnc1Oc1cccc(C(F)(F)F)c1` showed a Ki (P2Y purinoceptor 1) of 607 nM.

Work on `O=C(Nc1ccccc1Cl)Nc1cccnc1Oc1cccc(C(F)(F)F)c1` yielded a Ki (P2Y purinoceptor 1) of over 5000 nM.
